Results as given in ChEMBL document CHEMBL1127556, “Synthesis and topical antiinflammatory and antiallergic activities of antioxidant o-aminophenol derivatives” (J Med Chem, 1994).
In brackets after ≈: the same amount, converted by molar mass.

Experiments:
[1] = system: Mus musculus; test: Inhibitory effects on arachidonic acid (AA) induced mouse ear edema at a dose of 100 ug/ear; format: functional
Method in brief: (§1)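 Male ICR mice (30–40 g, 10–15 per group). Compound in 25 μL acetone/pyridine/water 97:2:1 with arachidonic acid (50 mg/mL) applied to inner surface of one ear. After 1 h, CO2 sacrifice, 6-mm disk punched, edema measured as change in wet weight versus controls.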

[2] = species on record: Mus musculus; test: Inhibitory effects on delayed type hypersensitive reaction in mouse ears at a dose of 300 ug/site; format: functional
Method in brief: (§2)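 ICR mice, 10 or 12 per group, sensitized by abdominal swabbing with 0.1 mL antigen in acetone (7% picryl chloride or 1% OXA). DTH response assessed in mouse ears.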

[3] = species on record: Rattus norvegicus; test: Evaluated for its antioxidative effect using the thiobarbituric acid (TBA) method in rat; format: functional
Method in brief: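 Test sample in 67 mM phosphate buffer pH 7.4 mixed with 10% male Wistar rat (300–400 g) forebrain homogenate. Shaken 1 h at 37 °C, deproteinated with 20% TCA. Supernatant heated 10 min at 100 °C with 1.2% thiobarbiturate; absorbance read at 532 nm.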

[4] = system: Mus musculus; test: Evaluated for its inhibitory effects on 12-O-tetradecanoylphorbol-13-acetate (TPA) -induced edema in mouse ear at a dose of 100 ug/site; format: functional
Method in brief: (§3)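 Male ICR mice, 30–40 g, 10–15 per group. Test compound applied in 25 μL acetone/pyridine/water 97:2:1 containing TPA (200 μg/mL) to the inner surface of one ear. Killed with CO2 5 h later; 6-mm ear punch weighed wet for edema. ED50 taken from three-point dose titration curves.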

[5] = species on record: Rattus norvegicus; test: Inhibitory effects on passive cutaneous anaphylaxis in rats at a dose of 1 mg/site; format: functional
Method in brief: (§4)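 Male SD rats, eight per group, sensitized intradermally at two dorsal sites with 0.05 mL anti-ovalbumin rat IgE serum diluted 1:8 in 0.9% saline. Compound applied topically to those sites 5 h before iv challenge 48 h later with 2 mg ovalbumin plus 5 mg Evans blue in 1 mL. Extravasated dye measured 30 min later; percent inhibition versus control group.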

[6] = system: Cavia porcellus; test: Compound was evaluated for maximization test in guinea pigs and the edema was observed for the experiment 0; format: functional
Method in brief: (§5)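 Maximization test in guinea pigs with the dorsal neck region clipped and then shaved. Skin reactions were read at 24 and 48 h. Erythema was graded 0–4 and edema 0–3, and values are counts of animals at each grade. Groups held 6 animals, or 4 in the control-paired group.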

[7] = species on record: Cavia porcellus; test: Compound was evaluated for maximization test in guinea pigs and the erythema was observed for the experiment 2;3/0; format: functional; method in brief: as §5
[8] = species on record: Cavia porcellus; test: Compound was evaluated for maximization test in guinea pigs and the erythema was observed for the experiment 0; format: functional; method in brief: as §5
[9] = system: Cavia porcellus; test: Compound was evaluated for maximization test in guinea pigs and the edema was observed for the experiment 3; format: functional; method in brief: as §5
[10] = system: Cavia porcellus; test: Compound was evaluated for maximization test in guinea pigs and the edema was observed for the experiment 1; format: functional; method in brief: as §5
[11] = species on record: Cavia porcellus; test: Compound was evaluated for maximization test in guinea pigs and the erythema was observed for the experiment 1; format: functional; method in brief: as §5
[12] = species on record: Cavia porcellus; test: Compound was evaluated for maximization test in guinea pigs and the erythema was observed for the experiment 4;0/2; format: functional; method in brief: as §5
[13] = species on record: Cavia porcellus; test: Compound was evaluated for maximization test in guinea pigs and the erythema was observed for the experiment 3;1/2; format: functional; method in brief: as §5
[14] = system: Cavia porcellus; test: Compound was evaluated for maximization test in guinea pigs and the edema was observed for the experiment 2;4/4; format: functional; method in brief: as §5
[15] = species on record: Oryctolagus cuniculus; test: Compound was evaluated for primary irritation test by applying at the intact site and the average score was reported. Number of animals tested =6; format: toxicity, organism-based; conditions: rabbit, in vivo, topical_or_ocular
Method in brief: (§6)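 Rabbit backs shaved and depilated; 0.5 g compound applied to four sites (two intact, two abraded) under gauze for 24 h. Sites examined grossly 24 and 72 h after removing covering; scored by Draize method.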

[16] = species on record: Oryctolagus cuniculus; test: Compound was evaluated for primary irritation test by applying at the abraded site and the average score was reported. Number of animals tested =6; format: toxicity, organism-based; conditions: rabbit, in vivo, topical_or_ocular; method in brief: as §6
[17] = species on record: Mus musculus; test: Compound was evaluated for its effective dose to inhibit oxazolone- induced delayed type hypersensitivity; format: functional; method in brief: as §2
[18] = species on record: Mus musculus; test: Compound was evaluated for its effective dose to inhibit picryl chloride induced delayed type hypersensitivity; format: functional; method in brief: as §2
[19] = species on record: Rattus norvegicus; test: Compound was evaluated for its inhibitory effects on passive cutaneous anaphylaxis in rats at a dose of 2.5 mg/site; format: functional; method in brief: as §4
[20] = system: Mus musculus; test: Compound was evaluated for its inhibitory effects on 12-O-tetradecanoylphorbol-13-acetate -induced edema; format: functional; method in brief: as §3
[21] = system: Mus musculus; test: Compound was evaluated for its inhibitory effects on arachidonic acid induced ear edema at a dose of 100 (ug / ear); format: functional; method in brief: as §1
[22] = species on record: Oryctolagus cuniculus; test: Compound was evaluated for primary irritation test by applying at the intact site and the average score was reported. Number of animals tested =6.; format: toxicity, organism-based; conditions: rabbit, in vivo, topical_or_ocular; method in brief: as §6
[23] = species on record: Mus musculus; test: Compound was evaluated for its inhibitory effects on delayed type hypersensitive reaction in mouse ears at a dose of 300 ug/site; format: functional; method in brief: as §2
[24] = system: Mus musculus; test: Compound was evaluated for its inhibitory effects on 12-O-tetradecanoylphorbol-13-acetate (TPA) -induced edema in mouse ear at a dose of 100 ug/site; format: functional; method in brief: as §3
[25] = system: Mus musculus; test: Compound was evaluated for its inhibitory effects on arachidonic acid (AA) induced mouse ear edema at a dose of 100 ug/ear; format: functional; method in brief: as §1
[26] = species on record: Rattus norvegicus; test: Compound was evaluated for its inhibitory effects on passive cutaneous anaphylaxis in rats at a dose of 1 mg/site; format: functional; method in brief: as §4
[27] = system: Mus musculus; test: Compound was evaluated for its inhibitory effects on 12-O-tetradecanoylphorbol-13-acetate -induced edema.
[28] = system: Mus musculus; test: Compound was evaluated for its inhibitory effects on arachidonic acid induced ear edema at a dose of 100 (ug / ear)
[29] = species on record: Rattus norvegicus; test: Compound was evaluated for its inhibitory effects on passive cutaneous anaphylaxis in rats at a dose of 2.5 (mg / site).; format: functional; method in brief: as §4
[30] = species on record: Mus musculus; test: Compound was evaluated for its effective dose to inhibit oxazolone- induced delayed type hypersensitivity
[31] = species on record: Mus musculus; test: Compound was evaluated for its effective dose to inhibit picryl chloride induced delayed type hypersensitivity.
[32] = species on record: Rattus norvegicus; test: Compound was evaluated for its inhibitory effects on passive cutaneous anaphylaxis in rats at a dose of 1 (mg / site).; format: functional; method in brief: as §4

| IC50 [3] [µg/mL] | SMILES | Inhibition [1] [%] | Inhibition [2] [%] | Inhibition [4] [%] | Inhibition [5] [%] | also measured |
| --- | --- | --- | --- | --- | --- | --- |
| 0.084 (≈ 0.181 µM) | Cc1ccc(O)c(NCCCN2CCC(OC(c3ccccc3)c3ccc(Cl)cc3)CC2)c1 (stereo not given) | 53.6 | 31.3 | 86 | 26 |  |
| 0.068 (≈ 0.138 µM) | CC(C)(C)c1ccc(O)c(NCCCN2CCN(C(c3ccccc3)c3ccc(Cl)cc3)CC2)c1 (stereo not given) | 38 | 60.6 | 82.4 | 12.6 |  |
|  | O=[N+]([O-])c1ccc(Cl)c([N+](=O)[O-])c1 |  |  |  |  | Edema [6]: 0; Erythema [7]: 3; Erythema [8]: 0; Edema [9]: 0; Edema [10]: 0; Erythema [11]: 0; Erythema [12]: 0; Erythema [13]: 1; Edema [14]: 4 |
| 0.3 (≈ 0.698 µM) | Cc1ccc(O)c(N(C)CCCN2CCN(C(c3ccccc3)c3ccccc3)CC2)c1 |  |  | 50.9 |  |  |
| 0.038 (≈ 0.0914 µM) | Cc1ccc(O)c(NCCCN2CCN(C(c3ccccc3)c3ccccc3)CC2)c1 | 51 | 79.3 |  | 11.2 |  |
| 0.27 (≈ 0.582 µM) | Cc1ccc(O)c(N(C)CCCN2CCN(C(c3ccccc3)c3ccc(Cl)cc3)CC2)c1 (stereo not given) |  |  | 51.8 |  |  |
| 0.87 (≈ 2.02 µM) | Cc1c(C)c2c(c(C)c1O)CC[C@@](C)(CCC[C@H](C)CCC[C@H](C)CCCC(C)C)O2 [ALPHA-TOCOPHEROL] |  |  |  |  |  |
| 0.025 (≈ 0.0536 µM) | Cc1ccc(O)c(NCCCN2CCC(C(O)(c3ccc(F)cc3)c3ccc(F)cc3)CC2)c1 |  |  | 86.9 | 25.4 |  |
| 0.12 (≈ 0.267 µM) | Cc1ccc(O)c(NCCCN2CCN(C(c3ccccc3)c3ccc(Cl)cc3)CC2)c1 (stereo not given) | 67.7 | 62 |  | 48.5 | Average score [15]: 0; Average score [16]: 0 |
| 0.1 (≈ 0.221 µM) | Cc1ccc(O)c(NCCCN2CCN(C(c3ccc(F)cc3)c3ccc(F)cc3)CC2)c1 | 51 | 79.2 |  | 31.7 | ED50 [17]: 47.8 µg/mL (≈ 106 µM); ED50 [18]: 52.9 µg/mL (≈ 117 µM); Inhibition [19]: 51.9%; ED50 [20]: 47 µg/mL (≈ 104 µM); ED50 [21]: 107.9 µg/mL (≈ 239 µM); Average score [15]: 0; Average score [16]: 0 |
| 0.29 (≈ 0.634 µM) | Cc1ccc(O)c(N(CCCN2CCN(C(c3ccccc3)c3ccccc3)CC2)C(C)C)c1 |  |  | 42.6 |  |  |
| 0.041 (≈ 0.0882 µM) | Cc1ccc(O)c(NCCCN2CCC(C(O)(c3ccccc3)c3ccc(Cl)cc3)CC2)c1 (stereo not given) | 43.7 | 80.4 | 97.5 | 39.2 | Average score [15]: 0; Average score [16]: 0 |
| 0.029 (≈ 0.0673 µM) | Cc1ccc(O)c(NCCCN2CCC(C(O)(c3ccccc3)c3ccccc3)CC2)c1 | 61.5 | 77 | 89 | 36.8 | Average score [22]: 0; Average score [16]: 0 |
| 0.045 (≈ 0.112 µM) | Cc1ccc(O)c(NCCN2CCN(C(c3ccccc3)c3ccccc3)CC2)c1 | 48.1 | 62 | 75.3 | 32.8 |  |
|  | CN(C)CCOC(c1ccccc1)c1ccccc1 [DIPHENHYDRAMINE] |  |  |  | 27.9 | ED50 [23]: >300 µg/mL; ED50 [24]: >300 µg/mL; Inhibition [19]: 52.8%; ED50 [25]: >300 µg/mL |
| 0.39 (≈ 0.73 µM) | CC(C)N(CCCN1CCN(C(c2ccccc2)c2ccc(Cl)cc2)CC1)c1cc(C(C)(C)C)ccc1O (stereo not given) |  |  | 40.3 |  |  |
| 0.48 (≈ 0.991 µM) | Cc1ccc(O)c(NCCCN2CCN(C(c3ccc(Cl)cc3)c3ccc(Cl)cc3)CC2)c1 |  |  | 58.2 |  |  |
| 0.44 (≈ 0.894 µM) | Cc1ccc(O)c(N(CCCN2CCN(C(c3ccccc3)c3ccc(Cl)cc3)CC2)C(C)C)c1 (stereo not given) |  |  | 44.4 |  |  |
| 0.79 (≈ 1.67 µM) | Cc1ccc(O)c(N(CCCN2CCC(C(O)(c3ccccc3)c3ccccc3)CC2)C(C)C)c1 |  |  | 39.2 |  |  |
| 0.036 (≈ 0.0836 µM) | Cc1ccc(O)c(NCCCN2CCC(OC(c3ccccc3)c3ccccc3)CC2)c1 | 61.8 | 28.1 |  |  | Inhibition [26]: 28.3% |
| 0.013 (≈ 0.028 µM) | Cc1ccc(O)c(NCCCN2CCCN(C(c3ccccc3)c3ccc(Cl)cc3)CC2)c1 (stereo not given) | 50.3 |  | 87 | 36.4 |  |
| 2.2 (≈ 4.18 µM) | Cc1ccc(O)c(N(CCCN2CCN(C(c3ccc(Cl)cc3)c3ccc(Cl)cc3)CC2)C(C)C)c1 |  |  | 26.4 |  |  |
| 1.2 (≈ 2.43 µM) | Cc1ccc(O)c(N(CCCN2CCN(C(c3ccc(F)cc3)c3ccc(F)cc3)CC2)C(C)C)c1 |  |  | 24.2 |  |  |
| 0.028 (≈ 0.06 µM) | Cc1ccc(O)c(NCCCN2CCC(OC(c3ccc(F)cc3)c3ccc(F)cc3)CC2)c1 | 49.8 | 59.3 | 61.8 | 39 |  |
|  | CC(C(=O)O)c1ccc(C(=O)c2cccs2)cc1 (stereo not given) [SUPROFEN] |  |  |  | -0.7 | ED50 [23]: >300 µg/mL; ED50 [24]: 123.2 µg/mL (≈ 473 µM); Inhibition [19]: 16.9%; ED50 [25]: 15.4 µg/mL (≈ 59.2 µM) |
| 1 (≈ 1.97 µM) | Cc1ccc(O)c(N(CCCN2CCC(C(O)(c3ccccc3)c3ccc(Cl)cc3)CC2)C(C)C)c1 (stereo not given) | 48.5 | 18.7 | 89.3 | 48.3 |  |
|  | C[C@]12CCC(=O)C=C1CCC1[C@@H]2[C@@H](O)C[C@@]2(C)[C@H]1CC[C@]2(O)C(=O)CO (single isomer, unassigned) [HYDROCORTISONE] |  |  |  |  | ED50 [27]: 6.69 µg/mL (≈ 18.5 µM); ED50 [28]: 3.09 µg/mL (≈ 8.52 µM); Inhibition [29]: -16.4%; ED50 [30]: 3.43 µg/mL (≈ 9.46 µM); ED50 [31]: 1.2 µg/mL (≈ 3.31 µM); Inhibition [32]: 6.99% |
